Molecules are shown by their SMILES. Several values for one entry are separate records, joined by “and”; a condition that tells them apart may be missing. Equal values may be shown once.

This passage reports IC50 results from ChEMBL document CHEMBL1127494, “New hexahydroxybiphenyl derivatives as inhibitors of protein kinase C” (J Med Chem, 1994).

Assay [1] concerns the target Protein kinase C (PKC). The assay can be described thus: Displacement of [3H]PDBU from protein kinase C. It is filed as protein assay, Rattus norvegicus. In general terms: Loss of bound radioactivity is the signal in a displacement assay; it reports binding, not function.
Assay [2] can be described thus: Inhibition of c-AMP dependent kinase (PKA) catalytic subunit. Also noted: species or system Bos taurus.
The target in assay [3] is Protein kinase C (PKC). The assay is described as follows: Inhibitory activity against protein kinase C of rat brain. In short, it runs like this:
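PKC purified from rat brain. The read-out was 32P transfer from 30 μM [γ-32P]ATP to histone IIIS (200 μg/mL) in 20 mM Hepes pH 7.5 with phosphatidylserine, 10 mM MgCl2, 100 μM CaCl2 and 47.5 μM EGTA, run 10 min at 30 °C. Reactions were TCA-precipitated, filtered and scintillation-counted. Lipid-independent activity was subtracted, and test levels were 4, 43 and 218 μM.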

Assay [4] concerns the target Protein kinase C gamma type (Homo sapiens, UniProt P05129). The assay can be described thus: Inhibition of protein kinase C gamma. The gist of the method: (§1)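 Recombinant human enzyme expressed by baculovirus in SF9 cells, then partially purified by homogenizing the pellet in Tris pH 8 detergent buffer, spinning, and running a DEAE column with a 0–500 mM NaCl gradient, with the peak pooled. The reaction was [γ-32P]ATP (30 μM) incorporation into histone IIIS (200 μg/mL) with phosphatidylserine, Ca2+/EGTA and Mg2+ in Hepes pH 7.5, run 10 min at 30 °C. It was stopped with TCA and counted on filters. No-lipid background was subtracted, and compounds were tested at 4, 43 and 218 μM.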

For assay [5], the target named is Protein kinase C alpha type (Homo sapiens, UniProt P17252). The assay can be described thus: Inhibition of protein kinase C alpha.
The target in assay [6] is Protein kinase C delta type (Homo sapiens, UniProt Q05655). The assay is described as follows: Inhibition of protein kinase C delta. In short, it runs like this: as §1
Protein kinase C delta type, sequence (Q05655 whole entry): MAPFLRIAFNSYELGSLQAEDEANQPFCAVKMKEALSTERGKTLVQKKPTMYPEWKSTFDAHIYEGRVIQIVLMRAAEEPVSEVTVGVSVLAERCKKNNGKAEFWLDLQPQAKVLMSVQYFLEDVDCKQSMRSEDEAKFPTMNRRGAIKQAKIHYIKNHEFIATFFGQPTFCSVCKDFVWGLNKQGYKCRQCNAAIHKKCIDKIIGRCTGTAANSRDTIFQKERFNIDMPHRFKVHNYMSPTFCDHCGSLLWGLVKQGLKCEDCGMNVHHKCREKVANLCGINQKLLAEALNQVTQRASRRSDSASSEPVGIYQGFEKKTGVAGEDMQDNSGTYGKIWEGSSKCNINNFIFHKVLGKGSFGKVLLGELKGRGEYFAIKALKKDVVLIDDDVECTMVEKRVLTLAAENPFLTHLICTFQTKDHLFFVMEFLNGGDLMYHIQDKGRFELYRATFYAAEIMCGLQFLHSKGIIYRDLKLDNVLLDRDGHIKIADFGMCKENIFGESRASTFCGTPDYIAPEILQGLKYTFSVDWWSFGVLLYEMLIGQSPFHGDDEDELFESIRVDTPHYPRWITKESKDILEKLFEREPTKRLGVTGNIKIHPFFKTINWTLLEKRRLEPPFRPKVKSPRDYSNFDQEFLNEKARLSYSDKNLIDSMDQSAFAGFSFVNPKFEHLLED

In the case of `CCOC(=O)c1cc(OCc2ccccc2)c(OCc2ccccc2)c(OCc2ccccc2)c1-c1c(C(=O)OCC)cc(OCc2ccccc2)c(OCc2ccccc2)c1OCc1ccccc1`, the 50% inhibitory concentration (IC50) was above 272 µM in assay [1]; 19 µM in assay [2]; 50 µM and 96 µM and 75 µM in assay [3].
With `COc1c(OCc2ccccc2)c(OCc2ccccc2)cc2c1-c1c(cc(OCc3ccccc3)c(OCc3ccccc3)c1OC)C[N+]1(C2)Cc2cc(OCc3ccccc3)c(OCc3ccccc3)c(OC)c2-c2c(cc(OCc3ccccc3)c(OCc3ccccc3)c2OC)C1`, the IC50 is above 272 µM in assay [1], 15 µM in assay [2] and 87 µM in assay [3].
`COc1cc2c(c(OC)c1OC)-c1c(cc(OC)c(OC)c1OC)COC2` yielded an IC50 in assay [3] above 218 µM.
Same read-out and setting: the figure for `COC(=O)c1cc(O)c(O)c(O)c1-c1c(C(=O)OC)cc(O)c(O)c1O` is above 218 µM.
Regarding `O=C1OCC2O[C@@H](O)C3OC(=O)c4cc(O)c(O)c(O)c4-c4c(cc(O)c(O)c4O)C(=O)OC3C2OC(=O)c2cc(O)c(O)c(O)c2-c2c1cc(O)c(O)c2O` (stereo not given in full), the IC50 is below 50 µM in assay [1], above 218 µM in assay [2] and 4 µM in assay [3].
Consider `Oc1cc2c(c(O)c1O)-c1c(cc(O)c(O)c1O)COC2`, for which the IC50 in assay [4] is 34 µM and 30 µM; in assay [1], 54 µM; in assay [2] it was 31 µM and 29 µM and > 218 µM; in assay [3], 32 µM and 28 µM and 43 µM; in assay [5], 37 µM; in assay [6], 42 µM and 44 µM.
In the case of `c1ccc(COc2cc3c(c(OCc4ccccc4)c2OCc2ccccc2)-c2c(cc(OCc4ccccc4)c(OCc4ccccc4)c2OCc2ccccc2)COC3)cc1`, the IC50 in assay [3] came out at 180 µM.
Still for that read-out and setting: with `BrCc1cc(OCc2ccccc2)c(OCc2ccccc2)c(OCc2ccccc2)c1-c1c(CBr)cc(OCc2ccccc2)c(OCc2ccccc2)c1OCc1ccccc1` the figure was 103 µM.
Same read-out and setting: with `COc1c(OCc2ccccc2)c(OCc2ccccc2)cc(CBr)c1-c1c(CBr)cc(OCc2ccccc2)c(OCc2ccccc2)c1OC` the figure was above 218 µM; with `O=Cc1cc(OCc2ccccc2)c(OCc2ccccc2)c(OCc2ccccc2)c1-c1c(C=O)cc(OCc2ccccc2)c(OCc2ccccc2)c1OCc1ccccc1`, 131 µM.
For `COC(=O)c1cc(OCc2ccccc2)c(OCc2ccccc2)c(OCc2ccccc2)c1-c1c(C(=O)OC)cc(OCc2ccccc2)c(OCc2ccccc2)c1OCc1ccccc1`, in assay [3], the IC50 is 180 µM and 131 µM and > 218 µM.
On to `O=C(O[C@@H]1OC2COC(=O)c3cc(O)c(O)c(O)c3-c3c(cc(O)c(O)c3O)C(=O)OC2C2OC(=O)c3cc(O)c(O)c(O)c3-c3c(cc(O)c(O)c3O)C(=O)OC21)c1cc(O)c(O)c(O)c1` (stereo not given in full), for which the IC50 in assay [1] was below 50 µM; in assay [2], above 218 µM; in assay [3] it was 3 µM.
As to `c1ccc(COc2cc3c(c(OCc4ccccc4)c2OCc2ccccc2)-c2c(cc(OCc4ccccc4)c(OCc4ccccc4)c2OCc2ccccc2)C[N+]2(C3)Cc3cc(OCc4ccccc4)c(OCc4ccccc4)c(OCc4ccccc4)c3-c3c(cc(OCc4ccccc4)c(OCc4ccccc4)c3OCc3ccccc3)C2)cc1`, the IC50 in assay [3] amounted to 131 µM.
On the same count and under the same terms, the figure for `CCOC(=O)c1cc(O)c(O)c(O)c1-c1c(C(=O)OCC)cc(O)c(O)c1O` is above 218 µM.
With `COCc1cc(O)c(O)c(O)c1-c1c(COC)cc(O)c(O)c1O`, the IC50 is 50 µM in assay [4], above 218 µM in assay [2], 98 µM in assay [3] and 43 µM in assay [5].
The compound `COC(=O)c1cc(OCc2ccccc2)c(OCc2ccccc2)c(OC)c1-c1c(C(=O)OC)cc(OCc2ccccc2)c(OCc2ccccc2)c1OC` yielded an IC50 in assay [3] of 97 µM.
For the compound `COc1c(OCc2ccccc2)c(OCc2ccccc2)cc(C=O)c1-c1c(C=O)cc(OCc2ccccc2)c(OCc2ccccc2)c1OC`, in assay [3], the IC50 is above 218 µM.
With `CCOC(=O)c1cc(OCc2ccccc2)c(OCc2ccccc2)c(OC)c1-c1c(C(=O)OCC)cc(OCc2ccccc2)c(OCc2ccccc2)c1OC`, in assay [3], the concentration for half-maximal inhibition (IC50) turned out to be 94 µM.
The same measure, in the same setting: the figure for `COc1c(OCc2ccccc2)c(OCc2ccccc2)cc(CO)c1-c1c(CO)cc(OCc2ccccc2)c(OCc2ccccc2)c1OC` is above 218 µM.
For the compound `OCc1cc(OCc2ccccc2)c(OCc2ccccc2)c(OCc2ccccc2)c1-c1c(CO)cc(OCc2ccccc2)c(OCc2ccccc2)c1OCc1ccccc1`, the IC50 is above 272 µM in assay [1]; 21 µM in assay [2]; 70 µM and 55 µM and 88 µM in assay [3].
The compound `OCc1cc(OCc2ccccc2)c(OCc2ccccc2)c(O)c1-c1c(CO)cc(OCc2ccccc2)c(OCc2ccccc2)c1O` displayed an IC50 in assay [3] above 218 µM.
Same read-out and setting: the figure for `O=C(O[C@@H]1O[C@@H]2COC(=O)c3cc(O)c(O)c(O)c3-c3c(cc(O)c(O)c3O)C(=O)O[C@H]([C@H]1O)[C@@H]2O)c1cc(O)c(O)c(O)c1` [CORILAGIN] is 20 µM.
On to `O=C(O[C@@H]1O[C@@H]2COC(=O)c3cc(O)c(O)c(O)c3-c3c(cc(O)c(O)c3O)C(=O)O[C@H]([C@H]1OC(=O)c1cc(O)c(O)c(O)c1)[C@@H]2OC(=O)c1cc(O)c(O)c(O)c1)c1cc(O)c(O)c(O)c1` [PUNICAFOLIN], for which the IC50 in assay [1] is below 50 µM; in assay [2], above 218 µM; in assay [3] it was 4 µM.
On to `CCCCCCCCCCCCC/C=C/[C@@H](O)[C@@H](N)CO` [SPHINGOSINE], for which the IC50 in assay [1] turned out to be 23 µM; in assay [3] it was 40 µM.

The term IC50 denotes the concentration that inhibits the measured activity by half. High values mean lower potency, low ones higher potency.
